Screens (PubChem BioAssay)
Neddylation inh: inhibitors of human cullin neddylation; P61081+Q13564; TR-FRET cullin neddylation, biochemical; calls only at 25 µM; 360,000 tested, 0.58% active; AID 651699; in the data active = inhibition above about 36%
Target sequence (P61081 whole entry, looked up): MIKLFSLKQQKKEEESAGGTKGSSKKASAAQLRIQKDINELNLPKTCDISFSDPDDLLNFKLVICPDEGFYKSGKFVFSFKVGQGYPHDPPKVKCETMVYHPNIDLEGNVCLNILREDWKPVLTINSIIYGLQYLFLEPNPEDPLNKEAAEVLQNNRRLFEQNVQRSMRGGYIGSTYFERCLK
Target sequence (Q13564 whole entry, looked up): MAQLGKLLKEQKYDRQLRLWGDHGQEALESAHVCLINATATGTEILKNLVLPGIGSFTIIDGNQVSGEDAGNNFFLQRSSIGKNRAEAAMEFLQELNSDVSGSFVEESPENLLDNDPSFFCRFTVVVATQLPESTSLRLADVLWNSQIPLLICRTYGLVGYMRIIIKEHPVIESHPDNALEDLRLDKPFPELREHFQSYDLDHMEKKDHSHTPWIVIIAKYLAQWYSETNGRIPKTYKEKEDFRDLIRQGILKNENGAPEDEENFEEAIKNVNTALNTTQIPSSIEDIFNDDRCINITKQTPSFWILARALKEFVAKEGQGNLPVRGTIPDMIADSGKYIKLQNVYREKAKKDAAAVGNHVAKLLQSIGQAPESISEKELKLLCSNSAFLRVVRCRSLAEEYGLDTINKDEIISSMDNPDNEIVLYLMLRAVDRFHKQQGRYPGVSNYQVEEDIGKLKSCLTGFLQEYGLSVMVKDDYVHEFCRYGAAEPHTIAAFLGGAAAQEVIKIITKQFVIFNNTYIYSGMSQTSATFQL
UBC13 polyUb: inhibitors of human UBC13 polyubiquitin chain formation; TR-FRET; 330,000 tested, 0.47% active; AID 485273; inhibition, % at 20 µM; in the data active = inhibition above about 45%, passing the limit was not always enough
FID counter: fluorescent intercalator displacement, NS3 helicase counter-screen; DNA fluorescent intercalator displacement, fluorescence; inhibition, % at 7.9 µM; 290,000 tested, 0.17% active; in the data active = inhibition above about 37%;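 also: 0% = vehicle and 100% = reference compound; higher means more ethidium bromide displaced from hairpin DNA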
RAD52 inh: inhibitors of human RAD52 DNA annealing. P43351. recombinant RAD52 DNA annealing, FRET fluorescence. inhibition, % at 18.7 µM. 360,000 tested, 0.46% active. AID 651710;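 active = every replicate showing at least 50% inhibition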
RAD54 branch: RAD54 (human) branch migration inhibition; Q92698; RAD54 Holliday junction branch migration, FAM/BHQ fluorescence; inhibition, % at 10.4 µM; 360,000 tested, 0.14% active; AID 602329;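 active = mean normalized replicate activity at least 40 and at least half of replicates scoring 40 or more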;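 also: 0% = median of neutral control wells and 100% = median of positive control wells; inhibitors cause a drop in the FAM fluorescence signal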
Apaf-1 inh: inhibitors of human Apaf-1 apoptosome. O14727. inhibition, % at 20 µM. reconstituted apoptosome caspase-3 activity, DEVD-Rh110 fluorescence. 330,000 tested, 0.71% active; active = inhibition of at least 40% at 20 µM;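 also: plate controls were DMSO wells for no effect and DEVD-CHO caspase inhibitor wells for full effect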
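Medium: Hepes buffer, pH 7.5 / System: biochemical Apaf-1 apoptosome reconstitution / Measured by: Rh110 fluorescence, excitation 480 nm, emission 540 nm / Times: compound with Apaf-1, dATP, procaspase-3 30 min, then 50 min reaction, room temperature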
Neddyl inh conf: cullin neddylation inhibition, confirmation; shares compounds with Neddylation inh; TR-FRET cullin neddylation biochemical assay; calls only at 25 µM; 1,800 tested, 13% active; in the data active = inhibition above about 40%;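 also: neddylation substrate is the cullin 1 ring ligase complex with SKP2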
DNA binder FP: counter-screen for RAD52 inhibitors: DNA binding compounds; shares compounds with RAD52 inh; AC50, µM; 1,000 tested, 8% active; Salmon sperm DNA/acridine orange FP displacement; AID 652128;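 active = fitted half-maximal concentration for signal loss at or below twice the highest dose tested, in every separate run, actives reach about 64 µM in these data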
* marks the source's active call; other numbers are inactive results; i = inactive; . = no result given; + = active, no number; ! = not confirmed by another sample. Shown are actives, neighbours in structure and some others; about 1.6% of the full set was active somewhere.

SMILES | Neddylation inh | UBC13 polyUb | FID counter | RAD52 inh | RAD54 branch | Apaf-1 inh | Neddyl inh conf | others
COc1ccccc1CNc1nc(=S)[nH]c2cc(OC)c(OC)cc12 | i | 0.8 | 2.2 | 36.7 | -2.2 | 6.6 | .
Nc1cc(N)cc(C(=O)c2ccccc2)c1 | i | . | . | 89.1* | 6.2 | . | . | DNA binder FP=i
N#CCCN1CCN(Cn2c3ccccc3c3ccccc32)CC1 | i | -6.6 | -4.9 | . | 4.7 | 5.2 | .
Cc1ccc(-n2[nH]c(C)c(/C=N/NC(=O)c3ccc(O)cc3O)c2=O)cc1 | . | -31.2 | -8.5 | . | -2.5 | 11.1 | .
COC(=O)CCC(=O)OC1(C)C(=O)C=C2C=C(C3CC3)N(c3cccc(C#N)c3)C=C2C1=O (stereo not drawn) | + | -31.1 | . | -71.1 | -28.4 | 23.5 | i
COc1cc(/C=C2\SC(=S)N(N3CCOCC3)C2=O)ccc1O | i | -1.1 | -4.4 | -20.4 | . | -7.9 | .
COc1ccc(OC)c2[nH]c(=O)c(CCNC(=O)c3ccc4c(c3)OCO4)cc12 | + | -18.9 | -25.5 | -6.7 | -3.6 | 9.7 | i
CN(C)C(=O)c1c(-c2ccccc2)oc2ccc(O)cc12 | + | 2.6 | -4.5 | . | 3.3 | -19.9 | i
O=C1c2c(O)ccc(O)c2C(=O)c2c(NCCNCCO)ccc(NCCNCCO)c21 | i | 34.2 | . | 101.8* | 122.2* | 78.4* | . | DNA binder FP=1.48µM*!
CCN(CC)CCCN(Cc1cc2cc3c(cc2[nH]c1=O)OCO3)C(=S)NCCCN(C)C | + | 5.5 | 23.8 | 90.0* | 15.3 | -2.0 | i | DNA binder FP=i
C/C(=N\NC(=O)c1ccc(Cl)c(Cl)c1)c1ccccn1 | i | -3.1 | -16.6 | -19.8 | -19.3 | 2.3 | .
CCCCC(=O)OCC(=O)N1N=C(c2c[nH]c3ccccc23)C(O)C1c1ccc(OC)cc1 (stereo not drawn) | + | 8.3 | -18.2 | -11.1 | . | 38.6 | i
O=C(CSc1nnc2ccccn12)NC(=O)c1ccccc1Cl | i | 8.1 | . | -12.4 | -0.4 | -15.5 | .
COc1ccc2c3c([nH]c2c1)[C@H](CO)N(C(=O)NC(C)C)CC31CN(C(=O)NC(C)C)C1 | . | . | . | -4.2 | . | . | .
CCN1CCN(Cc2ccc(C(=O)Nc3ccc(C)c(NCc4cnc(NC(=O)OC)cn4)c3)cc2C(F)(F)F)CC1 | i | 18.8 | 22.3 | 96.5*! | -9.2 | 3.9 | . | DNA binder FP=i
Cc1cccc(C(=O)Oc2ccc(/C=N/NC(=O)c3ccncc3)cc2)c1 | + | -4.2 | -9.9 | -12.9 | . | 10.6 | i
C[C@@H]1CN([C@H](C)CO)C(=O)c2cc(NS(=O)(=O)c3ccc(F)cc3)ccc2O[C@@H](C)CCCCO[C@H]1CN(C)Cc1ccncc1 | . | . | . | -4.3 | -1.2 | . | .
COc1cc2cc(-c3ccc(OC)c(OC)c3C)nc(N)c2cc1OC | + | 15.5 | . | 61.1* | 45.2 | 6.8 | i | DNA binder FP=i
COc1cc2[nH]c3c(c2cc1OC)CCN1CCCC[C@@H]31 | + | -19.2 | . | 25.2 | 19.3 | 2.3 | i
O=C(NC[C@@H]1CC[C@@H]2[C@@H](CN2Cc2cccc(Cl)c2)O1)C1CC1 | . | . | . | -8.0 | . | . | .
Cc1ccc(/C=N/Nc2nncc(-c3ccccc3)n2)o1 | i | -8.6 | -6.3 | -1.0 | . | 17.1 | .
C[C@@H]1CCCCO[C@@H](CN(C)S(C)(=O)=O)[C@@H](C)CN([C@@H](C)CO)C(=O)c2cc(NS(=O)(=O)c3ccc(F)cc3)ccc2O1 | . | . | . | 2.2 | -9.4 | . | .
COc1cc2oc(=O)cc(CN3CCN(C(C)=O)CC3)c2cc1Cl | i | . | . | -12.4 | -3.6 | . | .
N#Cc1ccc2[nH]cc(C3c4cc(F)ccc4C=C(c4ccsc4)N3c3ccc(C#CCCO)cc3)c2c1 (stereo not drawn) | i | . | . | -1.6 | . | . | .
FC(F)(F)c1ccc2c(c1)nc1n2CCCC1 | i | 6.7 | 0.1 | . | -8.2 | 6.7 | .
SMILES | Neddylation inh | UBC13 polyUb | FID counter | RAD52 inh | RAD54 branch | Apaf-1 inh | Neddyl inh conf | others
Cc1ccc(C(=O)Nc2sc3c(c2C(=O)O)CCCCC3)o1 | . | 2.8 | -17.8 | . | -4.5 | 4.5 | .
N#CC(C#N)=Cc1cn(-c2ncc(C(F)(F)F)cc2Cl)c2ccccc12 | + | -9.5 | -6.1 | . | . | 15.2 | i
CCc1cc(=O)oc2cc(OCc3nn[nH]n3)ccc12 | + | 2.5 | 1.1 | . | 3.9 | -5.2 | i
CCN(CC)CCCN(C(=O)c1ccco1)c1nc(-c2ccc(C)cc2)cs1 | i | 9.3 | 21.4 | 51.7* | 25.2 | -5.8 | . | DNA binder FP=i
COC(=O)c1sc2nc3c(cc2c1N)COC(C)(C)C3 | + | -12.6 | -7.7 | . | 1.7 | 10.1 | +
O=C(NC[C@H]1[C@H](c2ccccc2)[C@H](CO)N1Cc1ccccn1)C1CCC1 | . | . | . | . | -2.1 | . | .
CC(=O)c1ccc(-c2ccc(C(=O)N(C)Cc3nc4ccccc4c(=O)[nH]3)o2)cc1 | + | -9.5 | . | -22.7 | -8.7 | 1.6 | .
CCCn1c(SCC(=O)N2N=C3/C(=C/c4ccc(OC)cc4)CCCC3C2c2ccc(OC)cc2)n[nH]c1=O (stereo not drawn) | + | -13.3 | -40.3 | -11.0 | -0.1 | 34.1 | i
C[C@H]1CN([C@@H](C)CO)C(=O)Cc2cc(NC(=O)Nc3ccc(F)cc3)ccc2O[C@H]1CN(C)S(=O)(=O)c1ccc(Cl)cc1 | . | . | . | -3.1 | 1.7 | . | .
CCN(CC)CCNC(=S)Nc1ccc2nc(N3CCCC3)cc(C)c2c1 | i | -12.5 | 48.7* | 75.7* | . | 11.8 | . | DNA binder FP=i
COc1cc(C(=O)NC2CCN(C)CC2)ccc1Nc1ncc2c(n1)N(CCc1ccccc1)CCC(=O)N2C | + | . | . | 80.5* | 33.3 | . | i | DNA binder FP=i
C/C=C/c1cnc2c(c1)C(=O)N([C@H](C)CO)C[C@H](C)[C@@H](CN(C)S(=O)(=O)c1ccc(OC)cc1)O2 | . | . | . | -5.8 | 0.6 | . | .
Nc1ccccc1-n1cccc1 | + | 10.7 | -3.2 | -9.7 | -0.4 | 5.1 | i
CC(=O)N(C)C[C@H]1OCc2ccccc2-c2c(n(C)c3ccccc23)C(=O)N([C@@H](C)CO)C[C@H]1C | . | . | . | 12.5 | -2.5 | . | .
COc1ccc2c(c1)c[n+](C)c1c3cc(OC)c(OC)cc3ccc21 | i | . | . | 108.9* | . | . | . | DNA binder FP=36.2µM*
O=C(NCc1ccccc1)[C@H]1[C@H](CO)[C@H]2Cn3c(ccc(/C=C/c4ccccc4)c3=O)[C@@H]1N2CC1CC1 | . | . | . | 11.7 | . | . | .
C[C@H]1CN([C@@H](C)CO)C(=O)Cc2cc(NS(=O)(=O)c3ccc(Cl)cc3)ccc2O[C@H]1CN(C)C | . | . | . | 1.5 | -2.2 | . | .
COc1cc2c(oc(=O)c3cc(C)cc(OC)c32)c2c(C3OC(C)C(O)C(C)(O)C3O)ccc(O)c12 (stereo not drawn) | i | . | . | 73.3* | . | . | . | DNA binder FP=i
CCCC(=O)Nc1ccc2c(c1)OC[C@@H](C)N(C(=O)CC)C[C@H](C)[C@H](OC)CN(C)C2=O | . | . | . | -7.7 | -5.2 | . | .
CC(=O)c1ccc(-c2cccc(-c3nc4ccccn4c3NC3CCCCC3)c2)cc1 | + | 11.6 | . | -85.8 | -6.4 | 20.6 | i
O=C(CSc1ccccc1F)NCCCN1CCCC1=O | i | 1.0 | . | -4.9 | -6.3 | -1.1 | .
